# Data: ChEMBL document CHEMBL3525944, “Nonlinear pharmacokinetics of 5-methoxy-N,N-dimethyltryptamine in mice” (Drug Metab Dispos, 2011)
# Legend:
# [1] = Bioavailability in wild-type FVB/N mouse at 20 mg/kg, ip by LC-MS/MS analysis; format: ADME, organism-based; conditions: in vivo
# [2] = test system: Mus musculus; test: AUC (0 to infinity) in CYP2D6-humanized transgenic FVB/N mouse at 2 mg/kg, iv by LC-MS/MS analysis; format: ADME, organism-based, Plasma; set-up: time infinity, dose 2 mg/kg, route intravenous; conditions: in vivo
# [3] = test system: Mus musculus; test: AUC (0 to infinity) in CYP2D6-humanized transgenic FVB/N mouse at 10 mg/kg, iv by LC-MS/MS analysis; format: ADME, organism-based, Plasma; set-up: time infinity, dose 10 mg/kg, route intravenous; conditions: in vivo
# [4] = test system: Mus musculus; test: AUC (0 to infinity) in CYP2D6-humanized transgenic FVB/N mouse at 20 mg/kg, iv by LC-MS/MS analysis; format: ADME, organism-based, Plasma; set-up: time infinity, dose 20 mg/kg, route intravenous; conditions: in vivo
# [5] = test system: Mus musculus; test: Dose normalized AUC (0 to infinity) in CYP2D6-humanized transgenic FVB/N mouse at 2 mg/kg, iv by LC-MS/MS analysis; format: ADME, organism-based; set-up: dose 2 mg/kg, route intravenous; conditions: in vivo
# [6] = test system: Mus musculus; test: Dose normalized AUC (0 to infinity) in CYP2D6-humanized transgenic FVB/N mouse at 10 mg/kg, iv by LC-MS/MS analysis; format: ADME, organism-based; set-up: dose 10 mg/kg, route intravenous; conditions: in vivo
# [7] = test system: Mus musculus; test: Dose normalized AUC (0 to infinity) in CYP2D6-humanized transgenic FVB/N mouse at 20 mg/kg, iv by LC-MS/MS analysis; format: ADME, organism-based; set-up: dose 20 mg/kg, route intravenous; conditions: in vivo
# [8] = Clearance in CYP2D6-humanized transgenic FVB/N mouse at 2 mg/kg, iv by LC-MS/MS analysis; format: ADME, organism-based; set-up: dose 2 mg/kg, route intravenous; conditions: in vivo
# [9] = Clearance in CYP2D6-humanized transgenic FVB/N mouse at 10 mg/kg, iv by LC-MS/MS analysis; format: ADME, organism-based; set-up: dose 10 mg/kg, route intravenous; conditions: in vivo
# [10] = Clearance in CYP2D6-humanized transgenic FVB/N mouse at 20 mg/kg, iv by LC-MS/MS analysis; format: ADME, organism-based; set-up: dose 20 mg/kg, route intravenous; conditions: in vivo
# [11] = Volume of distribution at steady state in CYP2D6-humanized transgenic FVB/N mouse at 2 mg/kg, iv by LC-MS/MS analysis; format: ADME, organism-based; set-up: dose 2 mg/kg, route intravenous; conditions: in vivo, read-out: Vdss
# Procedure, shortened: (§1)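 Male 8-week FVB/N wild-type or CYP2D6-humanized mice (25-30 g) given 5-MeO-DMT oxalate in saline i.v. at 5 µL/g body weight. Serum collected 0-180 min, N = 3 per time point, proteins precipitated with ice-cold acetonitrile containing internal standard, LC-MS/MS. Noncompartmental analysis of composite mean data; t1/2 = 0.693/terminal slope; Vss = CL×AUMC/AUC, CL = dose/AUC0→∞.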
# [12] = Volume of distribution at steady state in CYP2D6-humanized transgenic FVB/N mouse at 10 mg/kg, iv by LC-MS/MS analysis; format: ADME, organism-based; set-up: dose 10 mg/kg, route intravenous; conditions: in vivo, read-out: Vdss; procedure, shortened: as §1
# [13] = Volume of distribution at steady state in CYP2D6-humanized transgenic FVB/N mouse at 20 mg/kg, iv by LC-MS/MS analysis; format: ADME, organism-based; set-up: dose 20 mg/kg, route intravenous; conditions: in vivo, read-out: Vdss; procedure, shortened: as §1
# [14] = Half life in CYP2D6-humanized transgenic FVB/N mouse at 2 mg/kg, iv by LC-MS/MS analysis; format: ADME, organism-based; set-up: dose 2 mg/kg, route intravenous; conditions: in vivo
# [15] = Half life in CYP2D6-humanized transgenic FVB/N mouse at 10 mg/kg, iv by LC-MS/MS analysis; format: ADME, organism-based; set-up: dose 10 mg/kg, route intravenous; conditions: in vivo
# [16] = Half life in CYP2D6-humanized transgenic FVB/N mouse at 20 mg/kg, iv by LC-MS/MS analysis; format: ADME, organism-based; set-up: dose 20 mg/kg, route intravenous; conditions: in vivo
# [17] = test system: Mus musculus; test: AUC (0 to infinity) in CYP2D6-humanized transgenic FVB/N mouse at 2 mg/kg, ip by LC-MS/MS analysis; format: ADME, organism-based, Plasma; set-up: time infinity, dose 2 mg/kg, route intraperitoneal; conditions: in vivo
# [18] = test system: Mus musculus; test: AUC (0 to infinity) in CYP2D6-humanized transgenic FVB/N mouse at 10 mg/kg, ip by LC-MS/MS analysis; format: ADME, organism-based, Plasma; set-up: time infinity, dose 10 mg/kg, route intraperitoneal; conditions: in vivo
# [19] = test system: Mus musculus; test: AUC (0 to infinity) in CYP2D6-humanized transgenic FVB/N mouse at 20 mg/kg, ip by LC-MS/MS analysis; format: ADME, organism-based, Plasma; set-up: time infinity, dose 20 mg/kg, route intraperitoneal; conditions: in vivo
# [20] = test system: Mus musculus; test: Dose normalized AUC (0 to infinity) in CYP2D6-humanized transgenic FVB/N mouse at 2 mg/kg, ip by LC-MS/MS analysis; format: ADME, organism-based; set-up: dose 2 mg/kg, route intraperitoneal; conditions: in vivo
# [21] = test system: Mus musculus; test: Dose normalized AUC (0 to infinity) in CYP2D6-humanized transgenic FVB/N mouse at 10 mg/kg, ip by LC-MS/MS analysis; format: ADME, organism-based; set-up: dose 10 mg/kg, route intraperitoneal; conditions: in vivo
# [22] = test system: Mus musculus; test: Dose normalized AUC (0 to infinity) in CYP2D6-humanized transgenic FVB/N mouse at 20 mg/kg, ip by LC-MS/MS analysis; format: ADME, organism-based; set-up: dose 20 mg/kg, route intraperitoneal; conditions: in vivo
# [23] = Tmax in CYP2D6-humanized transgenic FVB/N mouse at 2 mg/kg, ip by LC-MS/MS analysis; format: ADME, organism-based; set-up: dose 2 mg/kg, route intraperitoneal; conditions: in vivo
# Procedure, shortened: (§2)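 Male 8-week FVB/N wild-type or CYP2D6-humanized mice given 5-MeO-DMT oxalate in saline i.p. at 10 µL/g body weight. Serum sampled 0-180 min, N = 4 per time point, processed by acetonitrile protein precipitation with internal standard, quantified by LC-MS/MS. Tmax taken as observed from composite mean serum concentration-time data.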
# [24] = Tmax in CYP2D6-humanized transgenic FVB/N mouse at 10 mg/kg, ip by LC-MS/MS analysis; format: ADME, organism-based; set-up: dose 10 mg/kg, route intraperitoneal; conditions: in vivo; procedure, shortened: as §2
# [25] = Tmax in CYP2D6-humanized transgenic FVB/N mouse at 20 mg/kg, ip by LC-MS/MS analysis; format: ADME, organism-based; set-up: dose 20 mg/kg, route intraperitoneal; conditions: in vivo; procedure, shortened: as §2
# [26] = Cmax in CYP2D6-humanized transgenic FVB/N mouse at 2 mg/kg, ip by LC-MS/MS analysis; format: ADME, organism-based; set-up: dose 2 mg/kg, route intraperitoneal; conditions: in vivo
# [27] = Cmax in CYP2D6-humanized transgenic FVB/N mouse at 10 mg/kg, ip by LC-MS/MS analysis; format: ADME, organism-based; set-up: dose 10 mg/kg, route intraperitoneal; conditions: in vivo
# [28] = Cmax in CYP2D6-humanized transgenic FVB/N mouse at 20 mg/kg, ip by LC-MS/MS analysis; format: ADME, organism-based; set-up: dose 20 mg/kg, route intraperitoneal; conditions: in vivo
# [29] = Bioavailability in CYP2D6-humanized transgenic FVB/N mouse at 2 mg/kg, ip by LC-MS/MS analysis; format: ADME, organism-based; conditions: in vivo
# [30] = Bioavailability in CYP2D6-humanized transgenic FVB/N mouse at 10 mg/kg, ip by LC-MS/MS analysis; format: ADME, organism-based; conditions: in vivo
# [31] = test system: Mus musculus; test: AUC (0 to infinity) in wild-type FVB/N mouse at 20 mg/kg, iv by LC-MS/MS analysis; format: ADME, organism-based, Plasma; set-up: time infinity, dose 20 mg/kg, route intravenous; conditions: in vivo
# [32] = Bioavailability in CYP2D6-humanized transgenic FVB/N mouse at 20 mg/kg, ip by LC-MS/MS analysis; format: ADME, organism-based; conditions: in vivo
# [33] = Ratio of drug level in brain to serum in wild-type FVB/N mouse at 10 mg/kg, ip by LC-MS/MS analysis; format: ADME, organism-based; set-up: dose 10 mg/kg, route intraperitoneal
# Procedure, shortened: (§3)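 Mice dosed i.p. with 5-MeO-DMT in saline and killed at 20, 30 or 60 min. Brain homogenized in ice-cold saline and extracted liquid-liquid; serum processed by acetonitrile precipitation. Both quantified by LC-MS/MS (brain range 4.1-3000 nM). Ratio is brain over serum concentration at the same time point.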
# [34] = Ratio of drug level in brain to serum in CYP2D6-humanized transgenic FVB/N mouse at 10 mg/kg, ip by LC-MS/MS analysis; format: ADME, organism-based; set-up: dose 10 mg/kg, route intraperitoneal; procedure, shortened: as §3
# [35] = Ratio of drug level in brain to serum in wild-type FVB/N mouse at 20 mg/kg, ip by LC-MS/MS analysis; format: ADME, organism-based; set-up: dose 20 mg/kg, route intraperitoneal; procedure, shortened: as §3
# [36] = Ratio of drug level in brain to serum in CYP2D6-humanized transgenic FVB/N mouse at 20 mg/kg, ip by LC-MS/MS analysis; format: ADME, organism-based; set-up: dose 20 mg/kg, route intraperitoneal; procedure, shortened: as §3
compound,measurement,setting,value
COc1ccc2[nH]cc(CCN(C)C)c2c1.O=C(O)C(=O)O,bioavailability,[1],71%
same,AUC,[2],49.1 µmol·min/L
same,AUC,[3],369 µmol·min/L
same,AUC,[4],866 µmol·min/L
same,AUC/dose,[5],5.36 kg·min/L
same,AUC/dose,[6],8.1 kg·min/L
same,AUC/dose,[7],9.45 kg·min/L
same,clearance,[8],190 mL/min/kg
same,clearance,[9],120 mL/min/kg
same,clearance,[10],110 mL/min/kg
same,Vd,[11],2.55 L/kg
same,Vd,[12],1.68 L/kg
same,Vd,[13],2.18 L/kg
same,half-life,[14],8.4 min
same,half-life,[15],12 min
same,half-life,[16],12 min
same,AUC,[17],20.9 µmol·min/L
same,AUC,[18],225 µmol·min/L
same,AUC,[19],569 µmol·min/L
same,AUC/dose,[20],2.28 kg·min/L
same,AUC/dose,[21],4.92 kg·min/L
same,AUC/dose,[22],6.2 kg·min/L
same,Tmax,[23],3 min
same,Tmax,[24],5 min
same,Tmax,[25],5 min
same,Cmax,[26],1.01 µM
same,Cmax,[27],8.93 µM
same,Cmax,[28],18.3 µM
same,bioavailability,[29],42.5%
same,bioavailability,[30],61%
same,AUC,[31],920 µmol·min/L
same,bioavailability,[32],65.6%
same,Kp,[33],1.8
same,Kp,[34],1.2
same,Kp,[35],2.7
same,Kp,[36],3.2
